Six molecules from ChEMBL document CHEMBL3580602, “Iminolactones from Schizophyllum commune” (J Nat Prod, 2015) can be followed below.

The test system of series [1] is EL4. In words: Cytotoxicity against mouse EL4 cells assessed as growth inhibition after 48 hrs by sulforhodamine B assay. In kind it is functional, cell-based. The conditions noted are these: EL4, 48 h. The method in brief: (§1)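 Cancer lines sourced from the National Cancer Institute and run in a high-flux anticancer screen. Cells were exposed to the test compound over a range of concentrations at 37 °C for 48 h. IC50 is reported as the mean of four experiments, with thapsigargin, methotrexate and paclitaxel as positive controls.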
A general note: In SRB staining, fixed cells bind dye roughly in proportion to their protein.

The subject of series [2] is MCF7. In words: Cytotoxicity against human MCF7 cells assessed as growth inhibition after 48 hrs by sulforhodamine B assay. In kind it is functional, cell-based. The settings on record: MCF7, 48 h. The method in brief: as §1
Series [3] concerns PC-3. In words: Cytotoxicity against human PC3 cells assessed as growth inhibition after 48 hrs by sulforhodamine B assay. It counts as functional, cell-based. The conditions noted are these: PC-3, 48 h. The method in brief: as §1
The nature of series [4]: Cytotoxicity against mouse McCoy cells assessed as growth inhibition. It counts as cell-based.
A short description of series [5]: Cytotoxicity against human MCF10A cells assessed as growth inhibition. In kind it is cell-based. The settings on record: MCF-10A.
Series [6] is described as follows: Cytotoxicity against mouse McCoy cells assessed as growth inhibition at 1230 uM relative to control. In kind it is cell-based. The settings on record: read-out: GI.
Series [7] can be described thus: Cytotoxicity against human MCF10A cells assessed as growth inhibition at 1230 uM relative to control. It counts as cell-based, MCF-10A. The conditions noted are these: read-out: GI.
For series [8], the system named is EL4. In words: Cytotoxicity against mouse EL4 cells up to 200 uM after 48 hrs by sulforhodamine B assay. In kind it is functional, cell-based. A digest of the protocol: as §1
The subject of series [9] is MCF7. In words: Cytotoxicity against human MCF7 cells up to 200 uM after 48 hrs by sulforhodamine B assay. In kind it is functional, cell-based. The method in brief:
as §1

In series [10] the test system is PC-3. In words: Cytotoxicity against human PC3 cells up to 200 uM after 48 hrs by sulforhodamine B assay. In kind it is functional, cell-based. The method in brief:
as §1

The nature of series [11]: Cytotoxicity against mouse McCoy cells up to 200 uM. In kind it is cell-based.
The nature of series [12]: Cytotoxicity against human MCF10A cells up to 200 uM. In kind it is cell-based. The conditions noted are these: mcf-10a.

Each structure is given as a SMILES string. Activity calls are given as the source filed them. No cut-off for these calls is given here.

As usually defined, the IC50 is the concentration at which inhibition is half-maximal. Take `CC1(C)C[C@@H]2OC(=O)[C@H](Cc3c[nH]c4ccccc34)N=C2[C@@]23C(=O)OC4OCC(=CC[C@@H]12)[C@H]43` (stereo partly specified): the IC50 in series [1] was 4 µM; in [2], 6.7 µM; in series [3] it was 13.4 µM; in [4], over 1230 µM; in [5], over 1230 µM. In addition, the inhibition at 1230 µM in [6] came to 41%; in series [7], 20%.

Take `CN(Cc1cnc2nc(N)nc(N)c2n1)c1ccc(C(=O)N[C@@H](CCC(=O)O)C(=O)O)cc1` [METHOTREXATE]: the IC50 in series [1] turned out to be 5.1 µM.

On to `CC1(C)C[C@@H]2OC(=O)[C@@H](Cc3ccccc3)N=C2[C@@]23C(=O)OC4OCC(=CC[C@@H]12)[C@H]43` (stereo partly specified), for which the result in series [8], in [9] and in series [10] was inactive. The Activity result in series [11] and in series [12] was “Non-toxic” each time.

As for `CC1(C)C[C@@H]2OC(=O)[C@H](Cc3ccccc3)N=C2[C@@]23C(=O)OC4OCC(=CC[C@@H]12)[C@H]43` (stereo partly specified), the IC50 in series [1] is 3.7 µM; in series [2] it was 4.9 µM; in series [3], 14.7 µM; in series [4], over 1230 µM; in series [5] it was over 1230 µM. In addition, the inhibition at 1230 µM in series [6] was 30%; in [7] it was 22%.

As for `C/C=C(/C)C(=O)O[C@H]1C(C)=C2[C@H]([C@@H]1OC(=O)CCCCCCC)[C@@](C)(OC(C)=O)C[C@H](OC(=O)CCC)[C@@]1(O)[C@H]2OC(=O)[C@@]1(C)O` [THAPSIGARGIN], the IC50 in series [1] worked out at 1.4 µM; in series [2] it was 2.7 µM; in series [3], 2.4 µM; in series [4], 2 µM; in series [5] it was 2.4 µM.

In the case of `CC(=O)O[C@H]1C(=O)[C@@]2(C)[C@H]([C@H](OC(=O)c3ccccc3)[C@]3(O)C[C@H](OC(=O)[C@H](O)[C@@H](NC(=O)c4ccccc4)c4ccccc4)C(C)=C1C3(C)C)[C@]1(OC(C)=O)CO[C@@H]1C[C@@H]2O` [PACLITAXEL], in [1], the IC50 was determined as 1.7 µM.
